Source: ChEMBL document CHEMBL1156765, “Novel organic proteasome inhibitors identified by virtual and in vitro screening” (J Med Chem, 2010)
Calls of active or inactive are those of the source. The calls are words filed in the database; no cut-off is given here.

organism: Oryctolagus cuniculus; assay: Inhibition of post-acid activity of rabbit 20S proteasome at 100 uM at pH 8 after 15 mins; conditions: not given
In short: (§1)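 Rabbit 20S proteasome held with inhibitor for 15 min at pH 8, 37 °C. The matching fluorogenic substrate was then added to read the remaining chymotrypsin-like, post-acid or trypsin-like activity. Results are reported as IC50, or as % inhibition at a single inhibitor concentration of 50 or 100 μM.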

SMILES | inhibition [%]
CCc1ccc(-c2cc(C(=O)Nc3ccc(S(=O)(=O)NC(C)=O)cc3)c3ccccc3n2)cc1 | 45
CC(C)(C)c1ccc(C(=O)Nc2ccc(S(=O)(=O)N3CCCCCC3)cc2)cc1 | 63
CCOc1ccc(-c2cc(C(=O)Nc3ccc(S(=O)(=O)NC(C)=O)cc3)c3ccccc3n2)cc1 | 42

tested on: not listed separately; assay: Inhibition of post-acid activity of rabbit 20S proteasome at pH 8 after 15 mins; design: species or system Oryctolagus cuniculus; conditions: not given; in short: as §1

SMILES | IC50
O=C(Nc1ccc(S(=O)(=O)NCc2ccccc2)cc1)c1cc(-c2cccs2)nc2ccccc12 | Not Active
COc1ccc(N2CCN(C(=O)COc3ccc(C(C)(C)C)cc3)CC2)c([N+](=O)[O-])c1 | Not Active

same assay, conditions: read-out: IC50

SMILES | IC50 [µM]
COc1ccc(N2CCN(C(=S)Nc3ccc([N+](=O)[O-])cc3)CC2)cc1 | 9
CCCN(CCC)S(=O)(=O)c1ccc(NC(=O)c2ccc(C(C)(C)C)cc2)cc1 | 8
C=CCN(CC=C)S(=O)(=O)c1ccc(NC(=O)c2ccc(C(C)(C)C)cc2)cc1 | 10
COc1ccc(NC(=O)C23CC4CC(C2)CC(c2ccc(C)cc2)(C4)C3)cc1 | 50
CCOC(=O)CNS(=O)(=O)c1cc(-c2nnc(Nc3cccc(O)c3)c3ccccc23)ccc1C | 39
Cc1ccc(-c2nnc(Nc3cccc(O)c3)c3ccccc23)cc1S(=O)(=O)NC(C)(C)CO | 14.8
CCN(CC)S(=O)(=O)c1ccc(NC(=O)c2ccc(C(C)(C)C)cc2)cc1 | > 25
COc1ccc(NC(=O)C23CC4CC(C2)CC(C(=O)Nc2ccc(OC)cc2)(C4)C3)cc1 | 12.4

tested on: HEK293; assay: Cytotoxicity against human HEK293 cells after 48 hrs by XTT assay; format: functional, cell-based; conditions: HEK293, 48 h

SMILES | EC50 [µM]
COc1ccc(N2CCN(C(=S)Nc3ccc([N+](=O)[O-])cc3)CC2)cc1 | 50
Cc1ccc(-c2nnc(Nc3cccc(O)c3)c3ccccc23)cc1S(=O)(=O)NC(C)(C)C | 10.4
CCCN(CCC)S(=O)(=O)c1ccc(NC(=O)c2ccc(C(C)(C)C)cc2)cc1 | < 5
C=CCN(CC=C)S(=O)(=O)c1ccc(NC(=O)c2ccc(C(C)(C)C)cc2)cc1 | 9.7
CC(=O)NS(=O)(=O)c1ccc(NC(=O)c2cc(-c3ccc(Cl)s3)nc3ccccc23)cc1 | 75
CCOC(=O)CNS(=O)(=O)c1cc(-c2nnc(Nc3cccc(O)c3)c3ccccc23)ccc1C | 13.9

organism: Oryctolagus cuniculus; assay: Inhibition of chymotrypsin-like activity of rabbit 20S proteasome at 100 uM at pH 8 after 15 mins; conditions: not given; in short: as §1

SMILES | inhibition [%]
CCN(CC)S(=O)(=O)c1ccc(NC(=O)c2ccc(C(C)(C)C)cc2)cc1 | 87

organism: Oryctolagus cuniculus; assay: Inhibition of post-acid activity of rabbit 20S proteasome at 50 uM at pH 8 after 15 mins; conditions: not given; in short: as §1

SMILES | inhibition [%]
CC(C)(C)c1ccc(OCC(=O)N2CCN(c3ccc([N+](=O)[O-])cc3)CC2)c(Br)c1 | 49
Cc1ccc(-c2nnc(Nc3ccccc3)c3ccccc23)cc1S(=O)(=O)NCC1CCCO1 (stereo not drawn) | 52
CC(C)(C)c1ccc(/C=C/C(=O)N2CCN(c3ccc([N+](=O)[O-])cc3)CC2)cc1 | 52
Cc1ccc(-c2nnc(Nc3cccc(O)c3)c3ccccc23)cc1S(=O)(=O)NC(C)(C)C | 29
Cc1ccccc1C(=O)Nc1ccc(S(=O)(=O)NCc2ccccc2)cc1 | 54

organism: Oryctolagus cuniculus; assay: Inhibition of trypsin-like activity of rabbit 20S proteasome at 50 uM at pH 8 after 15 mins; conditions: not given; in short: as §1

SMILES | inhibition [%]
Cc1ccc(-c2nnc(Nc3cccc(O)c3)c3ccccc23)cc1S(=O)(=O)NC(C)(C)C | 44
CCOc1ccc(-c2cc(C(=O)Nc3ccc(S(=O)(=O)NC(C)=O)cc3)c3ccccc3n2)cc1 | 45

molecular target: T1, Calpain-1 catalytic subunit (Homo sapiens) (UniProt P07384); assay: Inhibition of cytosolic calpain 1 at 50 uM at pH 7.2; conditions: not given
T1 sequence (whole entry): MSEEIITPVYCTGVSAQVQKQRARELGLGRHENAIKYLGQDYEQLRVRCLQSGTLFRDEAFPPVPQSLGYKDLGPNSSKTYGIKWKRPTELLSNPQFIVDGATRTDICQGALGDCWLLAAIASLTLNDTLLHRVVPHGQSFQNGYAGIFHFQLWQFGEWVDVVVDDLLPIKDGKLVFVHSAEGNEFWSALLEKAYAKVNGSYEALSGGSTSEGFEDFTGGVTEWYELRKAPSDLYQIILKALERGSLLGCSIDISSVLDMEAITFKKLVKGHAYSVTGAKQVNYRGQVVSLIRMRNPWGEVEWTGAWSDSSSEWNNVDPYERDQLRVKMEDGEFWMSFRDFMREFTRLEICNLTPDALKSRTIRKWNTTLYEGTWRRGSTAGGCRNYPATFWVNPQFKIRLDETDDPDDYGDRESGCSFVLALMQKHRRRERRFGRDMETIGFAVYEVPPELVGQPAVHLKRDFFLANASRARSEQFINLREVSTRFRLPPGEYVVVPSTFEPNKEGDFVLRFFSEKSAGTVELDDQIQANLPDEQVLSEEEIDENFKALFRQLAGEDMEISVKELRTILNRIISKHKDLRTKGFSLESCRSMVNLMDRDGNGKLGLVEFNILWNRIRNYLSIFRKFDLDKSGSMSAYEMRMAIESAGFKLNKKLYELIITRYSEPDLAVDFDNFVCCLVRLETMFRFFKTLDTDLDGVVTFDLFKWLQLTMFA

SMILES | Activity
CCCN(CCC)S(=O)(=O)c1ccc(NC(=O)c2ccc(C(C)(C)C)cc2)cc1 | inactive
C=CCN(CC=C)S(=O)(=O)c1ccc(NC(=O)c2ccc(C(C)(C)C)cc2)cc1 | inactive

molecular target: T1, Calpain-1 catalytic subunit (Homo sapiens); assay: Inhibition of cytosolic calpain 1 at 100 uM at pH 7.2; conditions: not given

SMILES | Activity
CCCN(CCC)S(=O)(=O)c1ccc(NC(=O)c2ccc(C(C)(C)C)cc2)cc1 | inactive
C=CCN(CC=C)S(=O)(=O)c1ccc(NC(=O)c2ccc(C(C)(C)C)cc2)cc1 | inactive

tested on: not listed separately; assay: Inhibition of trypsin-like activity of rabbit 20S proteasome at pH 8 after 15 mins; design: species or system Oryctolagus cuniculus; conditions: not given; in short: as §1

SMILES | IC50
CC(C)(C)c1ccc(OCC(=O)N2CCN(c3ccc([N+](=O)[O-])cc3)CC2)c(Br)c1 | Not Active
CC(C)(C)c1ccc(/C=C/C(=O)N2CCN(c3ccc([N+](=O)[O-])cc3)CC2)cc1 | Not Active

same assay, conditions: read-out: IC50

SMILES | IC50 [µM]
CCc1ccc(-c2cc(C(=O)Nc3ccc(S(=O)(=O)NC(C)=O)cc3)c3ccccc3n2)cc1 | 25.6
C=CCN(CC=C)S(=O)(=O)c1ccc(NC(=O)c2ccc(C(C)(C)C)cc2)cc1 | 4.5
Cc1ccc(-c2nnc(Nc3cccc(O)c3)c3ccccc23)cc1S(=O)(=O)NC(C)(C)CO | 67.8

tested on: not listed separately; assay: Inhibition of chymotrypsin-like activity of rabbit 20S proteasome at pH 8 after 15 mins; design: species or system Oryctolagus cuniculus; conditions: not given; in short: as §1

SMILES | IC50
CC(C)(C)c1ccc(OCC(=O)N2CCN(c3ccc([N+](=O)[O-])cc3)CC2)c(Br)c1 | Not Active
CCc1ccc(-c2cc(C(=O)Nc3ccc(S(=O)(=O)NC(C)=O)cc3)c3ccccc3n2)cc1 | Not Active
Cc1ccc(-c2nnc(Nc3ccccc3)c3ccccc23)cc1S(=O)(=O)NCC1CCCO1 (stereo not drawn) | Not Active
CC(C)(C)c1ccc(/C=C/C(=O)N2CCN(c3ccc([N+](=O)[O-])cc3)CC2)cc1 | Not Active
Cc1ccccc1C(=O)Nc1ccc(S(=O)(=O)NCc2ccccc2)cc1 | Not Active
CCOc1ccc(-c2cc(C(=O)Nc3ccc(S(=O)(=O)NC(C)=O)cc3)c3ccccc3n2)cc1 | Not Active

same assay, conditions: read-out: IC50

SMILES | IC50 [µM]
COc1ccc(N2CCN(C(=S)Nc3ccc([N+](=O)[O-])cc3)CC2)cc1 | 10.8
Cc1ccc(-c2nnc(Nc3cccc(O)c3)c3ccccc23)cc1S(=O)(=O)NC(C)(C)C | 28.3
CCCN(CCC)S(=O)(=O)c1ccc(NC(=O)c2ccc(C(C)(C)C)cc2)cc1 | 18.9
C=CCN(CC=C)S(=O)(=O)c1ccc(NC(=O)c2ccc(C(C)(C)C)cc2)cc1 | 1.9
COc1ccc(NC(=O)C23CC4CC(C2)CC(c2ccc(C)cc2)(C4)C3)cc1 | 26.2
CC(C)(C)c1ccc(C(=O)Nc2ccc(S(=O)(=O)N3CCCCCC3)cc2)cc1 | > 50
Cc1ccc(-c2nnc(Nc3cccc(O)c3)c3ccccc23)cc1S(=O)(=O)NC(C)(C)CO | 35.4
COc1ccc(NC(=O)C23CC4CC(C2)CC(C(=O)Nc2ccc(OC)cc2)(C4)C3)cc1 | 11.7

tested on: HeLa; assay: Cytotoxicity against human HeLa cells after 48 hrs by XTT assay; format: functional, cell-based; conditions: not given

SMILES | EC50 [µM]
CCCN(CCC)S(=O)(=O)c1ccc(NC(=O)c2ccc(C(C)(C)C)cc2)cc1 | 9
C=CCN(CC=C)S(=O)(=O)c1ccc(NC(=O)c2ccc(C(C)(C)C)cc2)cc1 | 12.3
CC(=O)NS(=O)(=O)c1ccc(NC(=O)c2cc(-c3ccc(Cl)s3)nc3ccccc23)cc1 | 100

organism: Oryctolagus cuniculus; assay: Inhibition of trypsin-like activity of rabbit 20S proteasome at 100 uM at pH 8 after 15 mins; conditions: not given; in short: as §1

SMILES | inhibition [%]
Cc1ccccc1C(=O)Nc1ccc(S(=O)(=O)NCc2ccccc2)cc1 | 13
CCOC(=O)CNS(=O)(=O)c1cc(-c2nnc(Nc3cccc(O)c3)c3ccccc23)ccc1C | 63

organism: Oryctolagus cuniculus; assay: Inhibition of chymotrypsin-like activity of rabbit 20S proteasome at 50 uM at pH 8 after 15 mins; conditions: not given; in short: as §1

SMILES | inhibition [%]
O=C(Nc1ccc(S(=O)(=O)NCc2ccccc2)cc1)c1cc(-c2cccs2)nc2ccccc12 | 70.1
COc1ccc(N2CCN(C(=O)COc3ccc(C(C)(C)C)cc3)CC2)c([N+](=O)[O-])c1 | 40
CCOC(=O)CNS(=O)(=O)c1cc(-c2nnc(Nc3cccc(O)c3)c3ccccc23)ccc1C | 35
